Measured values reported in ChEMBL document CHEMBL4368943 (J Med Chem, 2019).
Activity calls are given as the source filed them. The calls are words filed in the database; no cut-off is given here.

Key:
[1] = target: T1, von Hippel-Lindau disease tumor suppressor/Estrogen receptor/Cullin-2 (Homo sapiens, UniProt P03372+P40337+Q13617); assay: Protac activity against VHL/cullin2/ERalpha in human MCF7 cells assessed as ERalpha degradation by measuring ER protein/GADPH ratio at 1 nM after 4 hrs by Western blot analysis relative to control; type: cell-based
Outline: (§1)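 MCF-7 cells (DMEM, 10% FBS, passages 3−8) exposed 4 h. Lysed in RIPA with protease inhibitors; equal protein on 10% SDS-PAGE, PVDF, anti-ERα blot. Membranes stripped and reprobed for GAPDH. ERα/GAPDH ratio normalized to DMSO = 100; DC50 from densitometry of the dose series.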
Target sequence in this assay (P03372 whole entry, looked up): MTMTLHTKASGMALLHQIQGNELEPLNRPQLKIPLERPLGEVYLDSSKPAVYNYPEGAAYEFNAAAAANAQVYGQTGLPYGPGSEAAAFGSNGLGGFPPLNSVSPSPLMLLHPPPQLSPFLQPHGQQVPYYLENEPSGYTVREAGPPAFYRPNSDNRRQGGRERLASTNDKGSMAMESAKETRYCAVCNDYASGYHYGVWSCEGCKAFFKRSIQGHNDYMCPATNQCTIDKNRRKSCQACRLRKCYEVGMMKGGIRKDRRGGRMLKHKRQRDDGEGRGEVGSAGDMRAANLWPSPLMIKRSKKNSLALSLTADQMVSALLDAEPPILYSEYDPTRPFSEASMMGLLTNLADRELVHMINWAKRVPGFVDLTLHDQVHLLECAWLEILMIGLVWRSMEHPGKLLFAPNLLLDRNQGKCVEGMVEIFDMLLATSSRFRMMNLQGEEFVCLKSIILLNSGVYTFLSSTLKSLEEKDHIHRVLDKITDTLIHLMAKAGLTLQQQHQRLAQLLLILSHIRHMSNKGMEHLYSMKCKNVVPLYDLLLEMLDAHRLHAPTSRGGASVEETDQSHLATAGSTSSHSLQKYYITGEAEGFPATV
Target sequence in this assay (P40337 whole entry, looked up): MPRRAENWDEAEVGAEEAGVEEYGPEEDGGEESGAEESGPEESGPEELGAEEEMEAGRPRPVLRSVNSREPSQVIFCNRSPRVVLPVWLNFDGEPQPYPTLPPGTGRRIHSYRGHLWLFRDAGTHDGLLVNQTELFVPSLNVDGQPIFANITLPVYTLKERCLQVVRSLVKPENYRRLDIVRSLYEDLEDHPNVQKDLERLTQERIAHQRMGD
Target sequence in this assay (Q13617 whole entry, looked up): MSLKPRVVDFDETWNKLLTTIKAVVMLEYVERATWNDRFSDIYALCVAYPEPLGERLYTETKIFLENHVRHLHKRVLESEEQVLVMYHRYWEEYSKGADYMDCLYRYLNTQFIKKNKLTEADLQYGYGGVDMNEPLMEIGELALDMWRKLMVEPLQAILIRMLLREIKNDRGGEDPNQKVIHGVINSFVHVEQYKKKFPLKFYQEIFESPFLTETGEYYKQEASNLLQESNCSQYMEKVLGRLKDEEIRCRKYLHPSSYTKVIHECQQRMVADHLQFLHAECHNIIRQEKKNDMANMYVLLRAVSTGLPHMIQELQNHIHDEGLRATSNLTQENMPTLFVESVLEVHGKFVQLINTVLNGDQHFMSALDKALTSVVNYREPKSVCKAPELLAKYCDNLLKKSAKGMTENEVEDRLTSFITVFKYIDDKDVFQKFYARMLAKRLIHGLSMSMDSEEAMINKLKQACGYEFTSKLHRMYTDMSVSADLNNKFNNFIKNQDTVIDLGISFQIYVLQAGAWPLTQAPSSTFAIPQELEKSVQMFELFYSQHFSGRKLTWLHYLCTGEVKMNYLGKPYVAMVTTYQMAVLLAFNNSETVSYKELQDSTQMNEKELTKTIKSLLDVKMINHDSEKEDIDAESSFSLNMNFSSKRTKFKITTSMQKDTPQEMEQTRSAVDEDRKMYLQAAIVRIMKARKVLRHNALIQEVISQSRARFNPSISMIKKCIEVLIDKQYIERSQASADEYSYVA

[2] = target: T1, von Hippel-Lindau disease tumor suppressor/Estrogen receptor/Cullin-2; assay: Protac activity against VHL/cullin2/ERalpha in human MCF7 cells assessed as ERalpha degradation by measuring ER protein/GADPH ratio at 10 nM after 4 hrs by Western blot analysis relative to control; type: cell-based; outline: as §1
Target sequence in this assay (P03372 whole entry, looked up): as the sequence (P03372 whole entry, looked up) above
Target sequence in this assay (P40337 whole entry, looked up): as the sequence (P40337 whole entry, looked up) above
Target sequence in this assay (Q13617 whole entry, looked up): as the sequence (Q13617 whole entry, looked up) above

[3] = target: T1, von Hippel-Lindau disease tumor suppressor/Estrogen receptor/Cullin-2; assay: Protac activity against VHL/cullin2/ERalpha in human MCF7 cells assessed as ERalpha degradation by measuring ER protein/GADPH ratio at 100 nM after 4 hrs by Western blot analysis relative to control; type: cell-based; outline: as §1
Target sequence in this assay (P03372 whole entry, looked up): as the sequence (P03372 whole entry, looked up) above
Target sequence in this assay (P40337 whole entry, looked up): as the sequence (P40337 whole entry, looked up) above
Target sequence in this assay (Q13617 whole entry, looked up): as the sequence (Q13617 whole entry, looked up) above

[4] = target: T1, von Hippel-Lindau disease tumor suppressor/Estrogen receptor/Cullin-2; assay: Protac activity against VHL/cullin2/ERalpha in human MCF7 cells assessed as ERalpha degradation by measuring ER protein/GADPH ratio at 1000 nM after 4 hrs by Western blot analysis relative to control; type: cell-based; outline: as §1
Target sequence in this assay (P03372 whole entry, looked up): as the sequence (P03372 whole entry, looked up) above
Target sequence in this assay (P40337 whole entry, looked up): as the sequence (P40337 whole entry, looked up) above
Target sequence in this assay (Q13617 whole entry, looked up): as the sequence (Q13617 whole entry, looked up) above

[5] = target: T1, von Hippel-Lindau disease tumor suppressor/Estrogen receptor/Cullin-2; assay: Protac activity against VHL/cullin2/ERalpha in human MCF7 cells assessed as ERalpha degradation after 4 hrs by Western blot analysis; type: cell-based; outline: as §1
Target sequence in this assay (P03372 whole entry): as the sequence (P03372 whole entry, looked up) above
Target sequence in this assay (P40337 whole entry): as the sequence (P40337 whole entry, looked up) above
Target sequence in this assay (Q13617 whole entry): as the sequence (Q13617 whole entry, looked up) above

[6] = target: T1, von Hippel-Lindau disease tumor suppressor/Estrogen receptor/Cullin-2; assay: Protac activity against VHL/cullin2/ERalpha in human MCF7 cells assessed as ERalpha degradation by measuring ER protein/GAPDH ratio at 0.03 nM after 4 hrs by Western blot analysis relative to control; type: cell-based; outline: as §1
Target sequence in this assay (P03372 whole entry, looked up): as the sequence (P03372 whole entry, looked up) above
Target sequence in this assay (P40337 whole entry, looked up): as the sequence (P40337 whole entry, looked up) above
Target sequence in this assay (Q13617 whole entry, looked up): as the sequence (Q13617 whole entry, looked up) above

[7] = target: T1, von Hippel-Lindau disease tumor suppressor/Estrogen receptor/Cullin-2; assay: Protac activity against VHL/cullin2/ERalpha in human MCF7 cells assessed as ERalpha degradation by measuring ER protein/GAPDH ratio at 0.3 nM after 4 hrs by Western blot analysis relative to control; type: cell-based; outline: as §1
Target sequence in this assay (P03372 whole entry, looked up): as the sequence (P03372 whole entry, looked up) above
Target sequence in this assay (P40337 whole entry, looked up): as the sequence (P40337 whole entry, looked up) above
Target sequence in this assay (Q13617 whole entry, looked up): as the sequence (Q13617 whole entry, looked up) above

[8] = target: T1, von Hippel-Lindau disease tumor suppressor/Estrogen receptor/Cullin-2; assay: Protac activity against VHL/cullin2/ERalpha in human MCF7 cells assessed as ERalpha degradation by measuring ER protein/GAPDH ratio at 0.6 nM after 4 hrs by Western blot analysis relative to control; type: cell-based; outline: as §1
[9] = target: T1, von Hippel-Lindau disease tumor suppressor/Estrogen receptor/Cullin-2; assay: Protac activity against VHL/cullin2/ERalpha in human MCF7 cells assessed as ERalpha degradation by measuring ER protein/GAPDH ratio at 5 nM after 4 hrs by Western blot analysis relative to control; type: cell-based; outline: as §1
[10] = target: T1, von Hippel-Lindau disease tumor suppressor/Estrogen receptor/Cullin-2; assay: Protac activity against VHL/cullin2/ERalpha in human MCF7 cells assessed as ERalpha degradation by measuring ER protein/GAPDH ratio at 30 nM after 4 hrs by Western blot analysis relative to control; type: cell-based; outline: as §1
[11] = target: T1, von Hippel-Lindau disease tumor suppressor/Estrogen receptor/Cullin-2; assay: Protac activity against VHL/cullin2/ERalpha in human MCF7 cells assessed as ERalpha degradation by measuring ER protein/GAPDH ratio at 300 nM after 4 hrs by Western blot analysis relative to control; type: cell-based; outline: as §1
[12] = target: T1, von Hippel-Lindau disease tumor suppressor/Estrogen receptor/Cullin-2; assay: Protac activity against VHL/cullin2/ERalpha in human T47D cells assessed as ERalpha degradation by measuring ER protein/GAPDH ratio at 0.03 nM after 4 hrs by Western blot analysis relative to control; type: cell-based
Outline: (§2)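 T47D cells (DMEM, 10% FBS, passages 3−8) exposed 4 h over a dose series. RIPA lysates, equal protein, 10% SDS-PAGE, anti-ERα Western blot. ERα band density normalized to GAPDH; DC50 derived from the quantified dose–response.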

[13] = target: T1, von Hippel-Lindau disease tumor suppressor/Estrogen receptor/Cullin-2; assay: Protac activity against VHL/cullin2/ERalpha in human T47D cells assessed as ERalpha degradation by measuring ER protein/GAPDH ratio at 0.1 nM after 4 hrs by Western blot analysis relative to control; type: cell-based; outline: as §2
[14] = target: T1, von Hippel-Lindau disease tumor suppressor/Estrogen receptor/Cullin-2; assay: Protac activity against VHL/cullin2/ERalpha in human T47D cells assessed as ERalpha degradation by measuring ER protein/GAPDH ratio at 0.3 nM after 4 hrs by Western blot analysis relative to control; type: cell-based; outline: as §2
[15] = target: T1, von Hippel-Lindau disease tumor suppressor/Estrogen receptor/Cullin-2; assay: Protac activity against VHL/cullin2/ERalpha in human T47D cells assessed as ERalpha degradation by measuring ER protein/GAPDH ratio at 0.6 nM after 4 hrs by Western blot analysis relative to control; type: cell-based; outline: as §2
[16] = target: T1, von Hippel-Lindau disease tumor suppressor/Estrogen receptor/Cullin-2; assay: Protac activity against VHL/cullin2/ERalpha in human T47D cells assessed as ERalpha degradation by measuring ER protein/GAPDH ratio at 1 nM after 4 hrs by Western blot analysis relative to control; type: cell-based; outline: as §2
[17] = target: T1, von Hippel-Lindau disease tumor suppressor/Estrogen receptor/Cullin-2; assay: Protac activity against VHL/cullin2/ERalpha in human T47D cells assessed as ERalpha degradation by measuring ER protein/GAPDH ratio at 5 nM after 4 hrs by Western blot analysis relative to control; type: cell-based; outline: as §2
[18] = target: T1, von Hippel-Lindau disease tumor suppressor/Estrogen receptor/Cullin-2; assay: Protac activity against VHL/cullin2/ERalpha in human T47D cells assessed as ERalpha degradation by measuring ER protein/GAPDH ratio at 10 nM after 4 hrs by Western blot analysis relative to control; type: cell-based; outline: as §2
[19] = target: T1, von Hippel-Lindau disease tumor suppressor/Estrogen receptor/Cullin-2; assay: Protac activity against VHL/cullin2/ERalpha in human T47D cells assessed as ERalpha degradation by measuring ER protein/GAPDH ratio at 30 nM after 4 hrs by Western blot analysis relative to control; type: cell-based; outline: as §2
[20] = target: T1, von Hippel-Lindau disease tumor suppressor/Estrogen receptor/Cullin-2; assay: Protac activity against VHL/cullin2/ERalpha in human T47D cells assessed as ERalpha degradation by measuring ER protein/GAPDH ratio at 100 nM after 4 hrs by Western blot analysis relative to control; type: cell-based; outline: as §2
[21] = target: T1, von Hippel-Lindau disease tumor suppressor/Estrogen receptor/Cullin-2; assay: Protac activity against VHL/cullin2/ERalpha in human T47D cells assessed as ERalpha degradation by measuring ER protein/GAPDH ratio at 300 nM after 4 hrs by Western blot analysis relative to control; type: cell-based; outline: as §2
[22] = target: T1, von Hippel-Lindau disease tumor suppressor/Estrogen receptor/Cullin-2; assay: Protac activity against VHL/cullin2/ERalpha in human T47D cells assessed as ERalpha degradation by measuring ER protein/GAPDH ratio at 1000 nM after 4 hrs by Western blot analysis relative to control; type: cell-based; outline: as §2
[23] = target: T1, von Hippel-Lindau disease tumor suppressor/Estrogen receptor/Cullin-2; assay: Protac activity against VHL/cullin2/ERalpha in human T47D cells assessed as ERalpha degradation after 4 hrs by Western blot analysis; type: cell-based; outline: as §2
Target sequence in this assay (P03372 whole entry): as the sequence (P03372 whole entry, looked up) above
Target sequence in this assay (P40337 whole entry): as the sequence (P40337 whole entry, looked up) above
Target sequence in this assay (Q13617 whole entry): as the sequence (Q13617 whole entry, looked up) above

[24] = target: T1, von Hippel-Lindau disease tumor suppressor/Estrogen receptor/Cullin-2; assay: Protac activity against VHL/cullin2/ERalpha in human MCF7 cells assessed as ERalpha degradation by measuring reduction in ER protein level at 30 nM after 1 hr by Western blot analysis relative to control; type: cell-based; set-up: scale not given: the % may be the effect or the level left
Outline: (§3)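 Time course: cells given 30 nM degrader and harvested at time points from 1 h up to 24 h. ERα assessed by Western blot against a GAPDH loading control, with levels taken relative to DMSO.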

[25] = target: T1, von Hippel-Lindau disease tumor suppressor/Estrogen receptor/Cullin-2; assay: Protac activity against VHL/cullin2/ERalpha in human MCF7 cells assessed as ERalpha degradation by measuring reduction in ER protein level at 30 nM after 3 hrs by Western blot analysis relative to control; type: cell-based; set-up: scale not given: the % may be the effect or the level left; outline: as §3
[26] = target: T1, von Hippel-Lindau disease tumor suppressor/Estrogen receptor/Cullin-2; assay: Protac activity against VHL/cullin2/ERalpha in human T47D cells assessed as ERalpha degradation by measuring reduction in ER protein level at 30 nM after 1 to 3 hrs by Western blot analysis relative to control; type: cell-based; outline: as §3
[27] = target: T1, von Hippel-Lindau disease tumor suppressor/Estrogen receptor/Cullin-2; assay: Protac activity against VHL/cullin2/ERalpha in human MCF7 cells assessed as ERalpha degradation by measuring reduction in ER protein level pre-treated with raloxifene for 2 hrs followed by compound exposure at 30 nM for 4 hrs by Western blot analysis; type: cell-based
MCF7 [28] = assay: Inhibition of cell growth in human MCF7 cells after 4 days by wst-8-based colorimetric analysis; type: functional; settings: MCF7, 96 h
Outline: (§4)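 Cells seeded at 1500/well overnight, then exposed to graded compound doses for 4 days. Growth read by colorimetric WST-8 assay. GI50 from fitted curves. MCF-7 cells were kept in DMEM, 10% FBS, passages 3−8; human mammary epithelial cells were run the same way.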

MCF7 [29] = assay: Inhibition of cell growth in human MCF7 cells after 4 days by wst-8-based colorimetric analysis relative to control; type: functional; outline: as §4
MDA-MB-231 = assay: Inhibition of cell growth in human MDA-MB-231 cells at 10^-13 to 10^-5 M after 4 days by wst-8-based colorimetric analysis; type: functional
[30] = Inhibition of cell growth in primary human mammary epithelial cells at 10^-13 to 10^-6 M after 4 days by wst-8-based colorimetric analysis; settings: 96 h; outline: as §4
MCF7 [31] = assay: Antiproliferative activity against human MCF7 cells at 10 to 300 nM after 5 days by crystal violet staining based assay; type: functional, cell-based
Outline: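 MCF-7 cells in DMEM with 10% FBS and penicillin/streptomycin, passages 3−8, exposed to compounds at 10, 100 and 300 nM for 5 days, then fixed and stained with crystal violet.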

[32] = target: T1, von Hippel-Lindau disease tumor suppressor/Estrogen receptor/Cullin-2; assay: Protac activity against VHL/cullin2/ERalpha in human MCF7 cells assessed as ERalpha degradation by measuring ER protein/GAPDH ratio at 0.1 nM after 4 hrs by Western blot analysis relative to control; type: cell-based; outline: as §1
[33] = target: T1, von Hippel-Lindau disease tumor suppressor/Estrogen receptor/Cullin-2; assay: Protac activity against VHL/cullin2/ERalpha in human MCF7 cells assessed as ERalpha degradation by measuring reduction in ER protein level pre-treated with carfilzomib for 2 hrs followed by compound exposure at 30 nM for 4 hrs by Western blot analysis; type: cell-based
[34] = target: T1, von Hippel-Lindau disease tumor suppressor/Estrogen receptor/Cullin-2; assay: Protac activity against VHL/cullin2/ERalpha in human T47D cells assessed as ERalpha degradation by measuring reduction in ER protein level at 30 nM after 1 to 24 hrs hrs by Western blot analysis relative to control; type: cell-based; outline: as §3

CCN(CCCCCOCC(=O)N[C@H](C(=O)N1C[C@H](O)C[C@H]1C(=O)N[C@@H](C)c1ccc(-c2scnc2C)cc1)C(C)(C)C)CCOc1ccc(C(=O)c2c(-c3ccc(O)cc3)sc3cc(O)ccc23)cc1
Ratio [1]: 8
Ratio [2]: 0.3
Ratio [3]: 0.3
Ratio [4]: 13
DC50 [5]: 0.17 nM
Ratio [6]: 84
Ratio [7]: 28
Ratio [8]: 12
Ratio [9]: 0.3
Ratio [10]: 0.3
Ratio [11]: 0.3
Ratio [12]: 84
Ratio [13]: 73
Ratio [14]: 62
Ratio [15]: 58
Ratio [16]: 33
Ratio [17]: 4
Ratio [18]: 3
Ratio [19]: 2
Ratio [20]: 4
Ratio [21]: 6
Ratio [22]: 25
DC50 [23]: 0.43 nM
Activity [24]: > 80%
Activity [25]: 100%
Activity [26]: Active
Activity [27]: inactive
GI50 (MCF7 [28]): 0.77 nM
Imax (MCF7 [29]): 57.5%
growth inhibition (GI) (MDA-MB-231): inactive
Activity [30]: Non-Toxic
Activity (MCF7 [31]): Active
Ratio [32]: 76
Activity [33]: inactive
Activity [34]: Active
